The results in this text go back to ChEMBL document CHEMBL3351809, “New potent antibacterials against Gram-positive multiresistant pathogens: effects of side chain modification and chirality in linezolid-like 1,2,4-oxadiazoles” (Bioorg Med Chem, 2014).

The MIC is the lowest concentration found to suppress growth.

Values after ≈ are worked out from the molar mass of the structure shown.

For series [1], the system named is Staphylococcus aureus. Kind of series: Antibacterial activity against Staphylococcus aureus ATCC 29213 by broth microdilution method. Type of series: functional. A general note: Dilution methods test growth across graded concentrations, often in twofold steps.
The nature of series [2]: Antibacterial activity against Staphylococcus aureus Mu50 ATCC 700699 by broth microdilution method. It counts as functional, Staphylococcus aureus subsp. aureus Mu50.
For series [3], the system named is Staphylococcus aureus. Kind of series: Antibacterial activity against methicillin-resistant Staphylococcus aureus MRSA M923 by broth microdilution method. Type of series: functional.
Series [4] has as its system Staphylococcus aureus. Description: Antibacterial activity against methicillin-resistant Staphylococcus aureus MRSA 433 by broth microdilution method. It counts as functional.
In series [5] the test system is Staphylococcus aureus. Description: Antibacterial activity against methicillin-resistant Staphylococcus aureus MRSA F511 by broth microdilution method. It counts as functional.
Series [6] has as its system Staphylococcus aureus. Kind of series: Antibacterial activity against linezolid-sensitive methicillin-resistant Staphylococcus aureus by broth microdilution method. It counts as functional.
Series [7] concerns Staphylococcus epidermidis. Kind of series: Antibacterial activity against linezolid-resistant methicillin-resistant Staphylococcus epidermidis by broth microdilution method. Type of series: functional.
Series [8] has as its system HepG2. Kind of series: Cytotoxicity against human HepG2 cells at 25 ug/ml after 48 hrs by presto-blue staining-based assay. The conditions noted are these: hepg2, 48 h. It counts as cell-based. In short, it runs like this: (§1)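 HepG2 cells were grown in DMEM with 10% heat-inactivated FBS, 2 mM L-glutamine and penicillin/streptomycin. They were seeded at 40,000 cells/cm² on collagen-coated wells and treated two days later with enantiomers at 25–100 µg/ml (in DMSO) for 48 h. PrestoBlue resazurin was read after 1 h at 37 °C as absorbance at 570 nm against 600 nm. Data are mean ± SEM of 3 experiments in triplicate; Student's t test.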

Series [9] deals with HepG2. Description: Cytotoxicity against human HepG2 cells at 50 to 100 ug/ml after 48 hrs by presto-blue staining-based assay. It counts as cell-based. Conditions: hepg2, 48 h. In a few lines: as §1
Series [10] relates to HepG2. Description: Cytotoxicity against human HepG2 cells at 25 to 100 ug/ml after 48 hrs by presto-blue staining-based assay. It counts as cell-based. The conditions noted are these: hepg2, 48 h. In a few lines:
as §1

For series [11], the system named is HepG2. Kind of series: Cytotoxicity against human HepG2 cells at 100 ug/ml after 48 hrs by presto-blue staining-based assay. Type of series: cell-based. Conditions: hepg2, 48 h. In a few lines:
as §1

With `C=C1CN(c2ccc(-c3nc(C)no3)cc2)C(=O)O1`, the MIC (in the series with Staphylococcus aureus [1]; in series [2]; against Staphylococcus aureus [3]; against Staphylococcus aureus [4]; against Staphylococcus aureus [5]) was > 50 µg/mL each time.

On to `C=C1CN(c2ccc(-c3nc(C)no3)c(F)c2)C(=O)O1`, for which the MIC (against Staphylococcus aureus [1]; in [2]; in the series with Staphylococcus aureus [3]; with Staphylococcus aureus [4]; against Staphylococcus aureus [5]) was > 50 µg/mL in each case.

`CNC(=S)NC[C@H]1CN(c2ccc(-c3nc(C)no3)cc2)C(=O)O1`: the MIC in the series with Staphylococcus aureus [6] is 0.5 µg/mL (≈ 1.44 µM); in [7], 8 µg/mL (≈ 23 µM). The figures for the Activity result in the series on HepG2 [8] and with HepG2 [9] were “Toxic” and “Non-toxic”, respectively.

In the case of `CNC(=S)NC[C@H]1CN(c2ccc(-c3nc(C)no3)c(F)c2)C(=O)O1`, in the series with HepG2 [10], the Activity entry was “Toxic”.

`CNC(=S)NC[C@@H]1CN(c2ccc(-c3nc(C)no3)c(F)c2)C(=O)O1`: the Activity result with HepG2 [10] is on record as “Toxic”.

As for `Cc1noc(-c2ccc(N3CC(CN=C=S)OC3=O)cc2)n1` (racemic), the minimum inhibitory concentration (MIC) was > 50 µg/mL against Staphylococcus aureus [1]; > 50 µg/mL in series [2]; > 50 µg/mL against Staphylococcus aureus [3]; > 50 µg/mL against Staphylococcus aureus [4]; 50 µg/mL (≈ 158 µM) in the series with Staphylococcus aureus [5].

Turning to `Cc1noc(-c2ccc(N3CC(CN=C=S)OC3=O)cc2F)n1` (racemic), the MIC (in the series with Staphylococcus aureus [1]; in [2]; in the series on Staphylococcus aureus [3]; against Staphylococcus aureus [4]; against Staphylococcus aureus [5]) was > 50 µg/mL in each case.

For the molecule `Cc1noc(-c2ccc(N3CC(CNC(N)=S)OC3=O)cc2)n1` (racemic), the minimal inhibitory concentration (MIC) was > 50 µg/mL with Staphylococcus aureus [1]; > 50 µg/mL in series [2]; > 50 µg/mL with Staphylococcus aureus [3]; > 50 µg/mL against Staphylococcus aureus [4]; 50 µg/mL (≈ 150 µM) in the series with Staphylococcus aureus [5].

`Cc1noc(-c2ccc(N3CC(CNC(N)=S)OC3=O)cc2F)n1` (racemic): the MIC (with Staphylococcus aureus [1]; in series [2]; in the series with Staphylococcus aureus [3]; against Staphylococcus aureus [4]; with Staphylococcus aureus [5]) was > 50 µg/mL in each case.

For `CNC(=S)NCC1CN(c2ccc(-c3nc(C)no3)c(F)c2)C(=O)O1` (racemic), the MIC against Staphylococcus aureus [1] stood at 6.25 µg/mL (≈ 17.1 µM); in series [2], 1.6 µg/mL (≈ 4.38 µM); with Staphylococcus aureus [3], 6.25 µg/mL (≈ 17.1 µM); against Staphylococcus aureus [4], 3.12 µg/mL (≈ 8.55 µM); in the series with Staphylococcus aureus [5], 6.25 µg/mL (≈ 17.1 µM).

For `CNC(=S)NCC1CN(c2ccc(-c3nc(C)no3)cc2)C(=O)O1` (racemic), the MIC in the series on Staphylococcus aureus [1] turned out to be 6.25 µg/mL (≈ 18 µM); in series [2], 1.6 µg/mL (≈ 4.61 µM); in the series with Staphylococcus aureus [3], 6.25 µg/mL (≈ 18 µM); with Staphylococcus aureus [4] it was 3.12 µg/mL (≈ 9 µM); in the series on Staphylococcus aureus [5], 6.25 µg/mL (≈ 18 µM).

For the molecule `Cc1noc(-c2ccc(N3CC(Cn4ccnn4)OC3=O)cc2)n1` (racemic), the MIC turned out to be 25 µg/mL (≈ 76.6 µM) against Staphylococcus aureus [1]; 3.12 µg/mL (≈ 9.58 µM) in series [2]; 25 µg/mL (≈ 76.6 µM) in the series with Staphylococcus aureus [3]; 12.5 µg/mL (≈ 38.3 µM) against Staphylococcus aureus [4]; 12.5 µg/mL (≈ 38.3 µM) against Staphylococcus aureus [5].

For `Cc1noc(-c2ccc(N3CC(Cn4ccnn4)OC3=O)cc2F)n1` (racemic), the minimum inhibitory concentration (MIC) in the series on Staphylococcus aureus [1] came to 25 µg/mL (≈ 72.6 µM); in series [2] it was 1.6 µg/mL (≈ 4.65 µM); in the series with Staphylococcus aureus [3], 25 µg/mL (≈ 72.6 µM); against Staphylococcus aureus [4] it was 6.25 µg/mL (≈ 18.2 µM); in the series on Staphylococcus aureus [5], 12.5 µg/mL (≈ 36.3 µM).

As for `CC(=O)NC[C@H]1CN(c2ccc(N3CCOCC3)c(F)c2)C(=O)O1` [LINEZOLID], the MIC against Staphylococcus aureus [3] and against Staphylococcus aureus [5] was 3.12 µg/mL (≈ 9.26 µM) each time. Besides, in the series with HepG2 [11], the Activity amounted to 20%.
